For assay [1], the system named is OVCAR-5. In words: Cytotoxicity against human OVCAR-5 cells incubated for 72 hrs by Cell titer blue assay. Conditions: OVCAR-5, 72 h. The assay is classed as functional, cell-based. The method in brief:
(§1)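 Cells grown in RPMI 1640 with 10% FBS, penicillin and streptomycin at 37 °C, 5% CO₂; 5,000 log-phase cells per well seeded, left overnight, then exposed 72 h to serial dilutions from DMSO (DMSO vehicle; paclitaxel positive control). Viability read by CellTiter-Blue absorbance; IC50 relative to vehicle by nonlinear regression; triplicate, three independent experiments.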
On the technique in general: Alamar Blue is a resazurin reagent that responds to reducing activity.

In assay [2] the test system is OVCAR-3. As to the kind of experiment: Cytotoxicity against human OVCAR-3 cells incubated for 72 hrs by Cell titer blue assay. Conditions: OVCAR-3, 72 h. The assay is classed as functional, cell-based. The method in brief: as §1
Assay [3] relates to HT-29. In words: Cytotoxicity against human HT-29 cells incubated for 72 hrs by Cell titer blue assay. The assay is classed as functional, cell-based. Particulars: HT-29, 72 h. Put shortly:
as §1

Assay [4] addresses Sodium/potassium-transporting ATPase (Sus scrofa). In words: Inhibition of NA+/K+ ATPase (porcine cerebral cortex) activity incubated for 15 mins in presence of ATP by ADP-Glo assay.
In assay [5] the test system is MDA-MB-231. As to the kind of experiment: Upregulation of p-Akt expression in human MDA-MB-231 cells at 0.5 uM incubated for 5 hrs by Western blot analysis. The assay is classed as functional, cell-based. The method in brief:
(§2)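 MDA-MB-231 cells in DMEM with 10% FBS and antibiotics, seeded overnight, then exposed to 0.5 µM or 0.48 µM (from DMSO) for 5 h at 37 °C. Cells washed in cold PBS, lysed in RIPA with EDTA and protease inhibitors; equal protein immunoblotted for p-Akt or NF-κB p50, normalized to β-actin; n = 3, t test versus control.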
For orientation: In western blotting, separated proteins are transferred to a membrane and probed.

Assay [6] relates to MDA-MB-231. As to the kind of experiment: Effect on PI3K expression in human MDA-MB-231 cells at 1 to 10 uM incubated for 72 hrs by Western blot analysis. The assay is classed as functional, cell-based. Particulars: dose 1-10 µM. Put shortly:
(§3)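 MDA-MB-231 cells in DMEM with 10% FBS, penicillin and streptomycin; 5,000 cells per well seeded, left overnight, then exposed to 1.0, 5.0 or 10.0 µM (from DMSO) for 72 h at 37 °C. Surviving cells lysed in RIPA with 1 mM EDTA and protease inhibitors; equal protein (BCA) immunoblotted, signals normalized to β-actin; three independent experiments, t test versus control.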

Assay [7] has as its system MDA-MB-231. In words: Cytotoxicity against human MDA-MB-231 cells incubated for 72 hrs by Cell titer blue assay. The assay is classed as functional, cell-based. Conditions: MDA-MB-231, 72 h. Put shortly: as §1
Assay [8] relates to MDA-MB-231. In words: Downregulation of NF kappaB p50 expression in human MDA-MB-231 cells at 1 to 10 uM incubated for 72 hrs by Western blot analysis. Conditions: dose 1-10 µM.
In assay [9] the test system is MDA-MB-231. As to the kind of experiment: Downregulation of NF kappaB p52 expression in human MDA-MB-231 cells at 5 to 10 uM incubated for 72 hrs by Western blot analysis. Particulars: dose 5-10 µM. The assay is classed as functional, cell-based. The method in brief: as §3
In assay [10] the test system is MDA-MB-231. In words: Upregulation of Akt expression in human MDA-MB-231 cells at 1 to 10 uM incubated for 72 hrs by Western blot analysis. The assay is classed as functional, cell-based. Particulars: dose 1-10 µM. The method in brief:
as §3

A short description of assay [11]: Cytotoxicity against human FT194 cells incubated for 72 hrs by Cell titer blue assay. The assay is classed as functional, cell-based. Particulars: FT194, 72 h. Put shortly: as §1
Assay [12] has as its system MDA-MB-231. As to the kind of experiment: Upregulation of NF kappaB p65 expression in human MDA-MB-231 cells at 1 to 10 uM incubated for 72 hrs by Western blot analysis. The assay is classed as functional, cell-based. Conditions: dose 1-10 µM. The method in brief: as §3
Assay [13] deals with MDA-MB-435. As to the kind of experiment: Cytotoxicity against human MDA-MB-435 cells incubated for 72 hrs by Cell titer blue assay. The assay is classed as functional, cell-based. Conditions: MDA-MB-435, 72 h. Put shortly:
as §1

Assay [14] has as its system MDA-MB-231. As to the kind of experiment: Downregulation of NF-kappaB p50 expression in human MDA-MB-231 cells at 0.5 uM incubated for 5 hrs by Western blot analysis. The assay is classed as functional, cell-based. The method in brief: as §2
Assay [15] relates to MDA-MB-231. As to the kind of experiment: Effect on NF-kappaB p52 expression in human MDA-MB-231 cells at 1 to 10 uM incubated for 72 hrs by Western blot analysis. Particulars: dose 1-10 µM. The assay is classed as functional, cell-based. The method in brief:
as §3

In assay [16] the test system is MDA-MB-231. In words: Downregulation of NF-kappaB p50 expression in human MDA-MB-231 cells at 0.48 uM incubated for 5 hrs by Western blot analysis. The assay is classed as functional, cell-based. Put shortly:
as §2

For assay [17], the system named is MDA-MB-231. In words: Upregulation of p-Akt expression in human MDA-MB-231 cells at 0.48 uM incubated for 5 hrs by Western blot analysis. The assay is classed as functional, cell-based. The method in brief: as §2

Activity calls are given as the source filed them. No cut-off for these calls is given here.

As a reminder, the IC50 is the midpoint of a concentration-inhibition curve. On to `CC(=O)O[C@H]1C(=O)[C@@]2(C)[C@H]([C@H](OC(=O)c3ccccc3)[C@]3(O)C[C@H](OC(=O)[C@H](O)[C@@H](NC(=O)c4ccccc4)c4ccccc4)C(C)=C1C3(C)C)[C@]1(OC(C)=O)CO[C@@H]1C[C@@H]2O` [PACLITAXEL], for which the figures for the IC50 in [1], in assay [2] and in assay [3] were 7.3 µM, 4.9 nM and 3400 nM, respectively.
In the case of `CO[C@H]1C[C@H](O[C@H]2CC[C@]3(C)C4[C@H](O)C(=O)[C@]5(C)[C@@H](C6=CC(=O)OC6)CC[C@]5(O)[C@@]45O[C@H]5C[C@@H]3C2)O[C@@H](C)[C@@H]1O` (stereo not given in full), the IC50 in [1] was determined as 0.44 µM; in assay [4] it was 1200 nM; in assay [2], 140 nM; in [7], 500 nM; in assay [3], 220 nM; in [11], 1100 nM. The molecule further gave an IC50 in assay [13] of 200 nM. Also, the result in [5], in [8], in assay [9], in [10] and in assay [12] was Active. Besides, the outcome in assay [6], in assay [14] and in assay [15] was inactive.
Consider `C[C@H]1O[C@@H](O[C@H]2[C@@H](O)C[C@H](O[C@H]3[C@@H](O)C[C@H](O[C@H]4CC[C@@]5(C)[C@H](CC[C@@H]6[C@@H]5C[C@@H](O)[C@]5(C)[C@@H](C7=CC(=O)OC7)CC[C@]65O)C4)O[C@@H]3C)O[C@@H]2C)C[C@H](O)[C@@H]1O`, for which the outcome in assay [6], in [16] and in [15] was inactive. Besides, the result in assay [8], in assay [10], in assay [12] and in assay [17] was Active.

The record behind these values is ChEMBL document CHEMBL5321243, “The Cytotoxic Cardiac Glycoside (-)-Cryptanoside A from the Stems of Cryptolepis dubia and Its Molecular Targets” (J Nat Prod, 2023).
